The text below walks through data of ChEMBL document CHEMBL1155395, “Discovery of substituted biphenyl imidazoles as potent, bioavailable bombesin receptor subtype-3 agonists” (Bioorg Med Chem Lett, 2010).

In data set [1] the target is T1, Bombesin receptor subtype-3 (Homo sapiens, UniProt P32247).
T1 sequence (P32247 whole entry): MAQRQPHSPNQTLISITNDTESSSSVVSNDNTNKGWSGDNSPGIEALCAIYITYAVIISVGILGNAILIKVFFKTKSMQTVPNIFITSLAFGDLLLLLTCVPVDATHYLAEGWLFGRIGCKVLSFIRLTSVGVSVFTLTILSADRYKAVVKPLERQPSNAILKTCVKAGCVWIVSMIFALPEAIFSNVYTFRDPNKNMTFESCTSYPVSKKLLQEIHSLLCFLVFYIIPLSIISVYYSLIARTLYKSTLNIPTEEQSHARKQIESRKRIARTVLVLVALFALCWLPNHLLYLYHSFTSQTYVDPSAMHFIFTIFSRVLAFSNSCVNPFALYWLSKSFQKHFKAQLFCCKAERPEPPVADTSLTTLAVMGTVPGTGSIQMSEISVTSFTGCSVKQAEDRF
The data set can be described thus: Agonistic activity at human BRS3 expressed in HEK293AEO cells by aequorin bioluminescence assay. Format: functional, cell-based.

Data set [2] addresses T2, Bombesin receptor subtype-3 (Homo sapiens) (UniProt P32247).
T2 sequence (whole entry): T1 sequence (P32247 whole entry)
The data set can be described thus: Agonistic activity at human BRS3 expressed in HEK293AEO at 10 uM cells by aequorin bioluminescence assay relative to dY peptide. Format: functional, cell-based.

Data set [3] deals with T3, Bombesin receptor subtype-3 (Mus musculus, UniProt O54798).
T3 sequence (O54798 whole entry): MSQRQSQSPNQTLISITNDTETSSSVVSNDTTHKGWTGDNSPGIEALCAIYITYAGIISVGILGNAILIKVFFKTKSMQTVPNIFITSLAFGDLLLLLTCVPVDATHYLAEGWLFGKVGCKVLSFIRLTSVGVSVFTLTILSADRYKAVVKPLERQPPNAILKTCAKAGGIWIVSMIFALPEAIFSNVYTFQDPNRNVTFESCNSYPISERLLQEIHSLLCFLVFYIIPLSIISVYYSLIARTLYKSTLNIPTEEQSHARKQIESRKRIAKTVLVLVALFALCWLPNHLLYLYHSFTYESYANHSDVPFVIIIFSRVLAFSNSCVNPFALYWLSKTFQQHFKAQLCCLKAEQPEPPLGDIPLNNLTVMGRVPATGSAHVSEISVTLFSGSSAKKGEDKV
The data set is described as follows: Agonistic activity at mouse BRS3 expressed in HEK293AEO cells by aequorin bioluminescence assay. Format: functional, cell-based.

Data set [4] concerns the target T4, Bombesin receptor subtype-3 (Mus musculus) (UniProt O54798).
T4 sequence (whole entry): T3 sequence (O54798 whole entry)
The data set is described as follows: Agonistic activity at mouse BRS3 expressed in HEK293AEO cells at 10 uM by aequorin bioluminescence assay relative to dY peptide. The class given is functional, cell-based.

A short description of data set [5]: Oral bioavailability in Sprague-Dawley rat at 4 mg/kg. Format: ADME, organism-based. The settings on record: in vivo. An outline of the steps:
(§1)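 Sprague-Dawley rats given compound as solution in EtOH/PEG400/water (10:40:50), 1 mg/kg iv and 4 mg/kg po; clearance, steady-state volume of distribution, half-life, oral bioavailability and dose-normalised AUC derived.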

Data set [6] is described as follows: Clearance in Sprague-Dawley rat at 1 mg/kg, iv and 4 mg/kg, po. The class given is ADME, organism-based. The conditions noted are these: in vivo. An outline of the steps: as §1
The nature of data set [7]: Volume of distribution at steady state in Sprague-Dawley rat at 1 mg/kg, iv and 4 mg/kg, po. The conditions noted are these: in vivo, read-out: Vdss. The class given is ADME, organism-based. The procedure, abridged:
as §1

Data set [8] can be described thus: Half life in Sprague-Dawley rat at 1 mg/kg, iv and 4 mg/kg, po. Format: ADME, organism-based. The conditions noted are these: in vivo. An outline of the steps: as §1
Data set [9] deals with Rattus norvegicus. The data set is described as follows: Reduction of food intake in rat at 25 ug, icv. Also noted: scale not given: the % may be the effect or the level left. Format: functional. An outline of the steps: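 Rats dosed intracerebroventricularly with 25 µg; food intake compared with animals receiving vehicle (20% PG/water).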
For data set [10], the system named is Mus musculus. The data set can be described thus: Effect on food intake in po dosed diet-induced obese mouse. Format: functional, organism-based.
Data set [11] addresses T1, Bombesin receptor subtype-3. The data set is described as follows: Displacement of [125I]-[D-Tyr6,beta-Ala11,Phe13,Nle14]bombesin from human BRS3 expressed in NFAT-CHO cells after 2 hrs by liquid scintillation counting. The class given is cell-based. An outline of the steps: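 Membranes (1–4 µg protein) from NFAT-CHO cells expressing human BRS-3, incubated with 0.3 pM 125I-dY-peptide and a range of test compound concentrations in 50 mM Tris pH 7.2, 5 mM MgCl2, 0.1% BSA, 2 h at room temperature; bound/free separated by GF/c filtration with PBS washes; filter radioactivity by scintillation counting; mean of at least three runs.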

Data set [12] has as its target T5, Bombesin receptor subtype-3 (Rattus norvegicus, UniProt Q8K418).
T5 sequence (Q8K418 whole entry): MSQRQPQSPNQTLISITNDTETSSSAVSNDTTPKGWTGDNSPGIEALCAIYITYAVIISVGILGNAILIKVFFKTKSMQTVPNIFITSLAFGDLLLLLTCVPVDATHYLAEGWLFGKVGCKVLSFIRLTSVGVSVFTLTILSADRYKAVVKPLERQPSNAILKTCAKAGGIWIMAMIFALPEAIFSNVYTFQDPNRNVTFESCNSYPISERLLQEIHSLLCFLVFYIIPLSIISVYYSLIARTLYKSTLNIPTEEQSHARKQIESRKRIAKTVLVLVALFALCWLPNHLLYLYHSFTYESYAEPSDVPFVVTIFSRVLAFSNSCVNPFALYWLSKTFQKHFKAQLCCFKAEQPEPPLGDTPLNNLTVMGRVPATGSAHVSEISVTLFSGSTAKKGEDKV
The data set is described as follows: Agonistic activity at rat BRS3 expressed in HEK293AEO at 10 uM by aequorin bioluminescence assay. Format: functional.

Data set [13] has as its target T6, Bombesin receptor subtype-3 (Rattus norvegicus) (UniProt Q8K418).
T6 sequence (whole entry): T5 sequence (Q8K418 whole entry)
The data set is described as follows: Agonistic activity at rat BRS3 expressed in HEK293AEO cells at by aequorin bioluminescence assay relative to dY peptide. Format: functional, cell-based.

Data set [14] has as its target Neuromedin-B receptor (Homo sapiens, UniProt P28336). The data set is described as follows: Displacement of [125I]-[D-Tyr6,beta-Ala11,Phe13,Nle14]bombesin from human bombesin BB1 receptor expressed in NFAT-CHO cells after 2 hrs by liquid scintillation counting. Format: cell-based.
For data set [15], the target named is Gastrin-releasing peptide receptor (Homo sapiens, UniProt P30550). The data set can be described thus: Displacement of [125I]-[D-Tyr6,beta-Ala11,Phe13,Nle14]bombesin from human bombesin BB2 receptor expressed in NFAT-CHO cells after 2 hrs by liquid scintillation counting. Format: cell-based.
Chain of Gastrin-releasing peptide receptor (P30550 whole entry): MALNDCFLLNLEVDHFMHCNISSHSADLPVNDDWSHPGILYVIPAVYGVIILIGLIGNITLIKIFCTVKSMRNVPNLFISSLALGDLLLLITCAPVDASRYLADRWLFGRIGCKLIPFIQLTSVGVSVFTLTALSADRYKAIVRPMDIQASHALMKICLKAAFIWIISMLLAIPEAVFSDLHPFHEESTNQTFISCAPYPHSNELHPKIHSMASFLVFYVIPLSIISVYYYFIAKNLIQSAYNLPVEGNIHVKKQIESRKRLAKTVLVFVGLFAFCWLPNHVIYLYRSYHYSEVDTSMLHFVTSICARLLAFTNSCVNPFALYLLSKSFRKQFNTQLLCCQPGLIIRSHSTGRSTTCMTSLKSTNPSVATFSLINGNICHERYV

The structures appear in SMILES notation. Activity calls are given as the source filed them. No cut-off for these calls is given here.

Chain of Neuromedin-B receptor (P28336 whole entry): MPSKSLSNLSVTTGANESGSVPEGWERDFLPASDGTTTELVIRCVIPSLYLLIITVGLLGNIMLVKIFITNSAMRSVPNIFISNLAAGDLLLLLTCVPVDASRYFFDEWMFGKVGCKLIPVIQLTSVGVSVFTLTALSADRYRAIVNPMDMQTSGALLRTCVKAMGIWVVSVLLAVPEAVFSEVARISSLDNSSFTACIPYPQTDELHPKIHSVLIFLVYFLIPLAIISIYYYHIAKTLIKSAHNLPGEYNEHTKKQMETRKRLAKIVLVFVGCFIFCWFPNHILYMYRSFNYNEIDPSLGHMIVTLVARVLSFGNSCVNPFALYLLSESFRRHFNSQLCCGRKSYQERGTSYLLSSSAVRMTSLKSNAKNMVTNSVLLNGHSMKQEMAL

As for `CC(C)(C)Cc1cnc(CCc2ccc(-c3ccccc3C(=O)O)cc2)[nH]1`, the EC50 in data set [1] was determined as 106 nM; in data set [3], 6.3 nM. Also, the results for the Activity in [2], in data set [4] and in data set [9] were 103%, 105% and 29%, respectively. The same compound returned a bioavailability in data set [5] of 19%. The compound further displayed a clearance in data set [6] of 1.02 mL/min/kg. Moreover, the Vd in data set [7] was determined as 0.128 L/kg. Besides, in data set [8], the half-life is 1.54 h. In data set [10], the result was inactive.

As for `CCCCc1cnc(C(CCCO)Cc2ccc(-c3ccccc3C(=O)O)cc2)[nH]1` (centres undefined), the IC50 was 3680 nM in data set [11], above 10000 nM in data set [14] and above 10000 nM in [15]. For the same compound, the EC50 was 1900 nM in [1], 174 nM in [12] and 238 nM in data set [3]. For the same compound, the Activity was 74% in data set [2], 101% in data set [13] and 98% in data set [4].

Take `CCCCc1cnc(CCc2ccc(-c3ccccc3C(=O)O)cc2)[nH]1`: the EC50 is 2710 nM in [1] and 93 nM in [3]. Besides, the values for the Activity in [2] and in data set [4] were 78% and 116%, respectively. The same compound showed a bioavailability in [5] of 16%. The clearance in [6] was determined as 1.3 mL/min/kg. Besides, the Vd in data set [7] amounted to 0.1 L/kg. For the same compound, the half-life in data set [8] is 1.56 h.

On to `CC(C)CCc1cnc(CCc2ccc(-c3ccccc3C(=O)O)cc2)[nH]1`, for which the EC50 amounted to 119 nM in data set [1] and 10 nM in data set [3]. Also, the Activity amounted to 112% in data set [2] and 111% in data set [4].

With `CCC(C)(CC)Cc1cnc(CCc2ccc(-c3ccccc3C(=O)O)cc2)[nH]1`, the concentration giving a half-maximal response (EC50) came out at 76 nM in data set [1] and 30 nM in data set [3]. The Activity in data set [2] is 97%; in data set [4] it was 116%.

As for `O=C(O)c1ccccc1-c1ccc(CCc2ncc(Cc3ccc(F)cc3)[nH]2)cc1`, the EC50 came to 1600 nM in [1] and 50 nM in [3]. Besides, the Activity in [2] was 84%; in [4] it was 104%.
